The species named for assay [1] is Rattus norvegicus. The experiment in a line: Evaluated in the two-lever drug discrimination assay in LSD trained rats to assess hallucinogenic-like activity (95% confidence intervals). The assay is classed as functional. The essentials: (§1)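 Rats trained (FR50, 15-min sessions) to discriminate ip training drug from saline: LSD 0.08 mg/kg (186 nmol/kg), DOI 0.4 mg/kg (1.12 µmol/kg) or LY293284 0.025 mg/kg (75 nmol/kg), in 0.9% saline. Test drugs given ip 30 min (or 15 min) before extinction sessions. At least three doses, at least eight rats per dose. Scored quantally as %SDL. ED50 and 95% CI by Litchfield–Wilcoxon.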

The species named for assay [2] is Rattus norvegicus. The experiment in a line: Evaluated in the two-lever drug discrimination assay in DOI trained rats to assess hallucinogenic-like activity (95% confidence intervals). Type of assay: functional. The essentials: as §1
The target in assay [3] is T1, 5-hydroxytryptamine receptor 1A (Homo sapiens, UniProt P08908).
T1 sequence (P08908 whole entry): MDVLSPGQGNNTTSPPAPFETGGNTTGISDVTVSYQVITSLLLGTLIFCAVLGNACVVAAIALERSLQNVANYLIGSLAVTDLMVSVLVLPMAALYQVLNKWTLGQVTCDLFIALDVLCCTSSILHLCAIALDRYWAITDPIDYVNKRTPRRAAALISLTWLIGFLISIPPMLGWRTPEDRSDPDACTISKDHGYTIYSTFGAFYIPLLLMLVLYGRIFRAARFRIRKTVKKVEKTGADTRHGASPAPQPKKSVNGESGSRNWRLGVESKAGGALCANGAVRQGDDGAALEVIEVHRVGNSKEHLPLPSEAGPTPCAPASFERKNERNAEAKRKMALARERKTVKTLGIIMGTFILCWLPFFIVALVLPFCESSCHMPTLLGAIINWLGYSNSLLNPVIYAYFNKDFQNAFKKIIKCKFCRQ
As to the kind of experiment: EC50 for inhibition of 50 uM forskolin-stimulated cAMP accumulation against 5-hydroxytryptamine 1A receptor. The assay is classed as functional. (In general: Cyclic AMP is a second messenger, typically raised through Gs and lowered through Gi signalling.)

The target of assay [4] is T1, 5-hydroxytryptamine receptor 1A. As to the kind of experiment: Evaluated for the binding constant at [3H]8-OH-DPAT-labeled human 5-hydroxytryptamine 1A receptor.
Assay [5] deals with T2, 5-hydroxytryptamine receptor 2C (Rattus norvegicus, UniProt P08909).
T2 sequence (P08909 whole entry): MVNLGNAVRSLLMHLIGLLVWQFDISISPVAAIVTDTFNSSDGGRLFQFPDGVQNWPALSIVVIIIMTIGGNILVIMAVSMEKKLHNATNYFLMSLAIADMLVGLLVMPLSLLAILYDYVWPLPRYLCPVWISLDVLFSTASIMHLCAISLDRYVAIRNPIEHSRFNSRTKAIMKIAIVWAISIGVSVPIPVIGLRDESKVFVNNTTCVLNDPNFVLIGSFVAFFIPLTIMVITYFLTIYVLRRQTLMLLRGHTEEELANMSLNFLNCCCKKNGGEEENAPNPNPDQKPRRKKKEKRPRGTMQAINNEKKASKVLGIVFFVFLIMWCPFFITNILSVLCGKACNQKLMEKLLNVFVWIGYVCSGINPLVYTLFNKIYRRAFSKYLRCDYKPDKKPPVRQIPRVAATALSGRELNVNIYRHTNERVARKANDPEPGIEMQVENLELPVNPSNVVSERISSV
The experiment in a line: Evaluated for the binding constant at [125I]-DOI-labeled rat 5-hydroxytryptamine 2C receptor. The essentials: (§2)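 Competition binding with membranes from harvested cells. Rat 5-HT2A or 5-HT2C receptors were expressed in NIH3T3 cells and labelled with 0.20 nM [125I]DOI. […] Buffer was 50 mM Tris, 0.5 mM EDTA, 10 mM MgCl2, pH 7.4. Incubation ran 60 min at 25 °C, then filtration and counting. Ten concentrations were run in duplicate, n = 3-5. Ki was obtained by Cheng–Prusoff.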

The target of assay [6] is 5-hydroxytryptamine receptor 2A (Rattus norvegicus) (UniProt P14842). As to the kind of experiment: Intrinsic activity was determined at 5-hydroxytryptamine 2A receptor which is percentage response given compared with the response produced by 10 uM serotonin. The essentials:
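Cells were pretreated 15 min with 10 µM pargyline and 10 mM LiCl, then exposed to agonist for 30 min at 37 °C. Inositol phosphates were separated on Dowex-1 and counted. EC50 was taken for PI turnover. Intrinsic activity is the response relative to 10 µM serotonin. Repeated 3-4 times.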

Assay [7] concerns the target T3, 5-hydroxytryptamine receptor 2A (Rattus norvegicus, UniProt P14842). The experiment in a line: Evaluated for the effective concentration at [125I]-DOI-labeled rat 5-hydroxytryptamine 2A receptor.
The target of assay [8] is T3, 5-hydroxytryptamine receptor 2A. As to the kind of experiment: Evaluated for the binding constant at [125I]-DOI-labeled rat 5-hydroxytryptamine 2A receptor. The essentials:
as §2

The subject of assay [9] is Rattus norvegicus. As to the kind of experiment: Maximum percentage of DOI-trained rats responding on the training drug lever at 1 umol/kg. Type of assay: functional. The essentials:
as §1

Assay [10] has as its target T4, 5-hydroxytryptamine receptor 1A (Rattus norvegicus) (UniProt P19327).
T4 sequence (whole entry): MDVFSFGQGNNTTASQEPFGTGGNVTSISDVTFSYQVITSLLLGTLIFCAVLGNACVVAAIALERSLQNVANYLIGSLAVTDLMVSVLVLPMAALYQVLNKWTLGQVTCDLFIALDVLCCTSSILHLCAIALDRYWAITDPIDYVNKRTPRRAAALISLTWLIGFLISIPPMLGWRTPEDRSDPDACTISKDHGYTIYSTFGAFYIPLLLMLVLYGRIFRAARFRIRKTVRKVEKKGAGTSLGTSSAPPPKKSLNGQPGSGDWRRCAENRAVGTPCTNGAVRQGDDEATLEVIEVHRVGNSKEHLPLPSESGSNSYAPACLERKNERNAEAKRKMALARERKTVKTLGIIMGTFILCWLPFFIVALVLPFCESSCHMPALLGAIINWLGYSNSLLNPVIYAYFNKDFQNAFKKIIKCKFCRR
The experiment in a line: Evaluated for the 5-hydroxytryptamine 1A receptor agonist activity in LY-293284 trained rats. Type of assay: functional. The essentials: as §1

Assay [11] relates to Rattus norvegicus. The experiment in a line: Maximum percentage of LSD-trained rats responding on the training drug lever at 2 umol/kg. Type of assay: functional. The essentials: as §1
Assay [12] relates to Rattus norvegicus. The experiment in a line: Maximum percentage of DOI-trained rats responding on the training drug lever at 8 umol/kg. Type of assay: functional. The essentials: as §1
Assay [13] relates to Rattus norvegicus. The experiment in a line: Maximum percentage of LSD-trained rats responding on the training drug lever at 8 umol/kg. Type of assay: functional. The essentials: as §1
Assay [14] relates to Rattus norvegicus. As to the kind of experiment: Maximum percentage of DOI-trained rats responding on the training drug lever at 4 umol/kg. The assay is classed as functional. The essentials:
as §1

Assay [15] has as its target T1, 5-hydroxytryptamine receptor 1A. As to the kind of experiment: Evaluated for the binding constant at [3H]8-OH-DPAT-labeled human 5-hydroxytryptamine 1A receptor receptor.

Sequence of 5-hydroxytryptamine receptor 2A (Rattus norvegicus) (P14842 whole entry): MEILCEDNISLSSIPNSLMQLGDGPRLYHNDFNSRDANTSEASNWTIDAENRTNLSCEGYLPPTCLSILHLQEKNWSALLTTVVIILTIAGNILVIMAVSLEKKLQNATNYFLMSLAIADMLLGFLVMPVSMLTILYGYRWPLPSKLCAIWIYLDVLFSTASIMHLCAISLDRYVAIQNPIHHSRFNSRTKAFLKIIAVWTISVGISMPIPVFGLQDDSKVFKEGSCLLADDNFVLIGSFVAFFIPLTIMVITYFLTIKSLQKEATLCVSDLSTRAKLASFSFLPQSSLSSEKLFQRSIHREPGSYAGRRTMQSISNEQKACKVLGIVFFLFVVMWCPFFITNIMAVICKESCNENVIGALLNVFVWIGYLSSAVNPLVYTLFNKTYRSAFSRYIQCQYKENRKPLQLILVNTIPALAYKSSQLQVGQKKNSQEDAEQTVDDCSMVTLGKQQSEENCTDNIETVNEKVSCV
T3 sequence (P14842 whole entry): as above

For the compound `COc1cc(CC(C)N)c(OC)cc1I` (centres undefined), the figures for the ED50 in the assay listed under Rattus norvegicus [1] and in the assay listed under Rattus norvegicus [2] were 0.27 µmol/kg and 0.3 µmol/kg, respectively.

Consider `CCN(CC)CCc1c[nH]c2ccc(OC)cc12`, for which the figures for the EC50 in assay [3] and in [7] were 22 nM and 2390 nM, respectively. The Ki – broadly, the equilibrium dissociation constant of an inhibitor or competing ligand from its target – in assay [4] worked out at 1.7 nM; in assay [5] it was 16 nM; in assay [8] it was 42 nM. The Intrinsic activity in assay [6] came to 99%. It took a dose of 1.49 µmol/kg to reach the 50% effect level in the assay filed under Rattus norvegicus [1] (ED50).

Take `COc1ccc2[nH]cc(CCN(C)C)c2c1F`: the EC50 (usually the concentration at which the effect is half-maximal) came out at 0.93 nM in [3] and 18100 nM in [7]. For the same compound, the Ki amounted to 55 nM in [5] and 122 nM in [8]. The Intrinsic activity in assay [6] came to 88%. Further, the ED50 (commonly the dose that gives a 50% effect, or the effect in half of the subjects) with Rattus norvegicus [9] came to 66 µmol/kg; in [10], 0.17 µmol/kg; in the assay on Rattus norvegicus [11] it was 22 µmol/kg.

Regarding `CCCN(CCC)C1CCc2cccc(O)c2C1` (centres undefined), in assay [10], the median effective dose (ED50) worked out at 0.099 µmol/kg.

For the compound `CN(C)CCc1c[nH]c2cc(F)cc(O)c12`, the values for the inhibition constant Ki in assay [4] and in assay [5] were 114 nM and 7.4 nM, respectively. For the same compound, the Intrinsic activity in assay [6] is 85%. In assay [7], this compound showed a 50% effective concentration (EC50) of 2600 nM.

Take `CCN(CC)CCc1c[nH]c2cc(F)ccc12`: the results for the median effective dose (ED50) in the assay with Rattus norvegicus [12] and in the assay with Rattus norvegicus [13] were 33 µmol/kg and 40 µmol/kg, respectively. The concentration giving a half-maximal response (EC50) in [3] is 3700 nM; in assay [7], 33900 nM. Further, the results for the Ki in assay [4], in [5] and in [8] were 256 nM, 210 nM and 145 nM, respectively. The Intrinsic activity in assay [6] amounted to 63%.

Consider `COc1cc2c(CCN(C)C)c[nH]c2cc1F`, for which the values for the inhibition constant Ki in assay [4], in assay [5] and in assay [8] were 84.5 nM, 19 nM and 33 nM, respectively. The Intrinsic activity in assay [6] came out at 110%. The same compound came in with a concentration giving a half-maximal response (EC50) in assay [7] of 7900 nM. Moreover, the 50% effective dose (ED50) with Rattus norvegicus [14] was found to be 50 µmol/kg; in the assay listed under Rattus norvegicus [1], 4.72 µmol/kg.

As to `CN(C)CCc1c[nH]c2c(F)ccc(O)c12`, the median effective dose (ED50) in the assay on Rattus norvegicus [13] stood at 63 µmol/kg. For the same compound, the inhibition constant (Ki) in assay [5] came to 5.4 nM; in [15], 120 nM; in assay [8] it was 13 nM. Besides, in [6], the Intrinsic activity was 76%. A half-maximal response in assay [7] (EC50) required 4920 nM.

Take `CCN(CC)CCc1c[nH]c2ccccc12`: the EC50 came to 680 nM in [3] and 5370 nM in assay [7]. In addition, the Ki came out at 47 nM in assay [4], 104 nM in assay [5] and 133 nM in assay [8]. Besides, the Intrinsic activity in [6] came out at 82%. The compound further had a median effective dose (ED50) in the assay listed under Rattus norvegicus [1] of 2.53 µmol/kg.

Compound `CCCN(CCC)C1Cc2c[nH]c3ccc(C(C)=O)c(c23)C1` (centres undefined) [LY-293284] displayed a 50% effective concentration (EC50) in [3] of 0.13 nM. The same compound returned an ED50 in [10] of 0.031 µmol/kg.

In the case of `CCN(CC)C(=O)[C@@H]1C=C2c3cccc4[nH]cc(c34)C[C@H]2N(C)C1` [LYSERGIDE], the ED50 turned out to be 0.037 µmol/kg in the assay filed under Rattus norvegicus [1] and 0.014 µmol/kg in the assay listed under Rattus norvegicus [2].
